Values after ≈ are worked out from the molar mass of the structure shown. Active and inactive are the calls of the source. No cut-off for these calls is given here.
How the values were obtained:
[1] = biological target: T1, Phosphatidylinositol 4,5-bisphosphate 3-kinase catalytic subunit beta isoform (Homo sapiens, UniProt P42338); assay: Inhibition of PI3Kbeta in human platelet-rich plasma assessed as suppression of ADP-induced platelet aggregation preincubated for 5 mins followed by ADP stimulation after 10 mins by light transmission aggregometric analysis
Procedure, shortened: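 Human platelet-rich plasma stimulated with ADP; aggregation measured over a concentration range of inhibitor, and IC50 taken from the dose-response curve.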

[2] = test system: Mus musculus; assay: Antithrombosis activity in C57BL/6 mouse model of electrolytic injury induced occlusive thrombus formation assessed as prevention of arterial thrombi formation by measuring effect on carotid artery blood flow volume at 2.5 mg/kg, iv administered through bolus prior to electrolytic injury measured after 60 mins; type: functional, organism-based
Procedure, shortened: (§1)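 Electrolytic injury to the mouse carotid artery; 2.5 mg/kg given iv in saline (n = 8) against saline control (n = 8). Carotid blood flow (ml/min per 100 g body weight) monitored after injury, and flow volume taken as area under the curve over the 60-min period; mean ± S.E.M.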

[3] = test system: Mus musculus; assay: Toxicity in C57BL/6 mouse model of electrolytic injury induced occlusive thrombus formation assessed as increase in tail bleeding time at 2.5 mg/kg, iv bolus administration; type: organism-based; details: in vivo
Procedure, shortened: (§2)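 Mouse tail bleeding assay after 2.5 mg/kg iv (n = 8) against vehicle, 0.01% DMSO (n = 8). Tail bleeding time recorded; blood loss quantified as absorbance of haemoglobin at 575 nm.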

[4] = biological target: T2, Proteinase-activated receptor 1 (Homo sapiens) (UniProt P25116); assay: Inhibition of PAR1 in human washed platelets assessed as suppression of TRAP-induced integrin alpha2bbeta3 activation preincubated for 5 mins followed by TRAP stimulation after 10 mins by OG-FNG-based FACS analysis
T2 sequence (whole entry): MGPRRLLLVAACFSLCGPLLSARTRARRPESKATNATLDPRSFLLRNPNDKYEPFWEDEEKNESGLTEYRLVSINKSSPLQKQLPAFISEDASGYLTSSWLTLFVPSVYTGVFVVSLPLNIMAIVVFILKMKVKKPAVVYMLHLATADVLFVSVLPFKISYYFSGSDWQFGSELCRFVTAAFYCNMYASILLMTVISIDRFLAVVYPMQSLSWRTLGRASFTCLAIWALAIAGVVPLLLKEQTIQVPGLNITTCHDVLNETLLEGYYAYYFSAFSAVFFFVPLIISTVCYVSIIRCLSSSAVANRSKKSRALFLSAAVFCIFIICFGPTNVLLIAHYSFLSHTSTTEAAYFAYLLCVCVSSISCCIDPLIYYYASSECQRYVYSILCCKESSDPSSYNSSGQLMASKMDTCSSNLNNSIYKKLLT
Procedure, shortened: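 Washed human platelets stimulated with TRAP at 0.5–1 µM, chosen by donor response. αIIbβ3 activation read as Oregon-Green fibrinogen binding by flow cytometry. DMSO 0.25% control set as 100%. n = 4-7, mean ± SEM.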

[5] = Blood clearance in rat by LC-MS analysis; type: ADME, tissue-based; details: whole blood
[6] = Distribution constant, logD of compound at pH 7.4; type: physicochemical; details: buffer
[7] = Apparent oral bioavailability in Sprague-Dawley rat at 20 mg/kg administered via gavage by LC-MS analysis; type: ADME, organism-based; details: in vivo, read-out: Fapp
Procedure, shortened: (§3)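 Sprague Dawley rats, n=2 per route. Single dose: 3 mg/kg intravenous or 20 mg/kg oral. Plasma concentration followed over time. Half-life, volume of distribution, clearance, Tmax and oral bioavailability derived from the plasma concentration-time profiles.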

[8] = biological target: albumin (Homo sapiens, UniProt P02768); assay: Protein binding to human serum albumin by HPLC analysis; type: ADME; details: read-out: PB (converted)
[9] = test system: Platelet; assay: Antiplatelet activity against human washed platelets assessed as reduction in shear-induced stationary platelet adhesion to vWF matrix preincubated for 5 mins followed by blood perfusion after 4 mins; type: functional, cell-based
Procedure, shortened: (§4)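 Human whole blood, anticoagulated, perfused over a vWf matrix at 1800 s^-1 for 4 min; stationary platelet adhesion scored. Vehicle DMSO 0.25% taken as 100%. Drug tested up to 5 µM. t test against 0.1 µM drug.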

[10] = Aqueous solubility of compound at pH 2 by turbidimetric solubility assay; type: physicochemical; details: buffer
[11] = Intrinsic clearance in human liver microsomes at 1 uM after 60 mins in presence of NADPH by UPLC-MS analysis; type: ADME; details: read-out: CLH
[12] = Antiplatelet activity against human washed platelets assessed as shear-induced stationary platelet adhesion to vWF matrix at 1 to 5 uM preincubated for 5 mins followed by blood perfusion after 4 mins relative to control; type: functional; procedure, shortened: as §4
[13] = Clearance in rat by LC-MS analysis relative to hepatic blood flow; type: ADME, Liver; details: in vivo
[14] = test system: Rattus norvegicus; assay: Toxicity in Sprague-Dawley rat at 20 mg/kg, po administered via gavage or 3 mg/kg, iv; type: organism-based; details: in vivo
[15] = biological target: T1, Phosphatidylinositol 4,5-bisphosphate 3-kinase catalytic subunit beta isoform; assay: Inhibition of PI3Kbeta in human washed platelets assessed as suppression of ADP-induced platelet aggregation preincubated for 5 mins followed by ADP stimulation after 10 mins by light transmission aggregometric analysis
Procedure, shortened: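 Washed human platelets in a conventional aggregometer. Aggregation induced by ADP; IC50 taken from the dose-response curve.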

[16] = Effect on platelet tethering in human washed platelets at 0.1 to 5 uM; type: ADME, cell-based
[17] = biological target: T1, Phosphatidylinositol 4,5-bisphosphate 3-kinase catalytic subunit beta isoform; assay: Inhibition of PI3Kbeta in human washed platelets assessed as suppression of ADP-induced integrin alpha2bbeta3 activation preincubated for 5 mins followed by ADP stimulation after 10 mins by OG-FNG-based FACS analysis
Procedure, shortened: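 Washed human platelets stimulated with ADP (5 µM). Integrin αIIbβ3 activation read as Oregon-Green fibrinogen binding by flow cytometry. DMSO 0.25% control set as 100%. n = 3, mean ± SEM. t test against 0.001 µM drug.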

[18] = Plasma clearance in Sprague-Dawley rat at 3 mg/kg, iv by LC-MS analysis; type: ADME, organism-based; procedure, shortened: as §3
[19] = Effect on platelet translocation in human washed platelets at 0.1 to 5 uM; type: ADME, cell-based
[20] = Aqueous solubility of compound in saline; type: physicochemical; details: buffer
[21] = biological target: T1, Phosphatidylinositol 4,5-bisphosphate 3-kinase catalytic subunit beta isoform; assay: Inhibition of PI3Kbeta in human washed platelets assessed as suppression of ADP-induced platelet aggregation at 0.5 uM preincubated for 5 mins followed by 5 to 10 uM ADP stimulation after 10 mins by light transmission aggregometric analysis
Procedure, shortened: (§5)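 Washed human platelets in an aggregometer. Inhibitor at 0.5 µM. Aggregation induced by 5, 10 or 25 µM ADP; percent inhibition read.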

[22] = test system: Mus musculus; assay: Antithrombosis activity in C57BL/6 mouse model of electrolytic injury induced occlusive thrombus formation assessed as prevention of arterial thrombi formation by measuring effect on rate of carotid artery blood flow at 2.5 mg/kg, iv administered through bolus prior to electrolytic injury; type: functional, organism-based; procedure, shortened: as §1
[23] = biological target: T1, Phosphatidylinositol 4,5-bisphosphate 3-kinase catalytic subunit beta isoform; assay: Inhibition of PI3Kbeta in human washed platelets assessed as suppression of ADP-induced platelet aggregation at 0.5 uM preincubated for 5 mins followed by 25 uM ADP stimulation after 10 mins by light transmission aggregometric analysis; procedure, shortened: as §5
[24] = Volume of distribution at steady state in Sprague-Dawley rat at 3 mg/kg, iv by LC-MS analysis; type: ADME, organism-based; details: in vivo, read-out: Vdss; procedure, shortened: as §3
[25] = Distribution constant, logD of compound at pH 3; type: physicochemical; details: buffer
[26] = Intrinsic clearance in rat liver microsomes at 1 uM after 60 mins in presence of NADPH by UPLC-MS analysis; type: ADME; details: read-out: CLH
[27] = Stability in Sprague-Dawley rat plasma at […] after 4 hrs by UPLC-MS analysis; type: ADME, cell-free
[28] = Apparent half life in Sprague-Dawley rat at 3 mg/kg, iv by LC-MS analysis; type: ADME, organism-based; details: in vivo, read-out: t1/2(app); procedure, shortened: as §3
[29] = Drug excretion in iv dosed rat urine by LC-MS analysis; type: ADME, organism-based; details: read-out: Drug excretion
[30] = test system: Mus musculus; assay: Toxicity in C57BL/6 mouse model of electrolytic injury induced occlusive thrombus formation assessed as excessive blood loss at 2.5 mg/kg, iv bolus administration; type: organism-based; details: in vivo; procedure, shortened: as §2
[31] = Aqueous solubility of compound at pH 6.5 by turbidimetric solubility assay; type: physicochemical; details: buffer
[32] = Tmax in Sprague-Dawley rat at 20 mg/kg, po via gavage by LC-MS analysis; type: ADME, organism-based; details: in vivo; procedure, shortened: as §3

T1 sequence (P42338 whole entry, looked up, canonical isoform): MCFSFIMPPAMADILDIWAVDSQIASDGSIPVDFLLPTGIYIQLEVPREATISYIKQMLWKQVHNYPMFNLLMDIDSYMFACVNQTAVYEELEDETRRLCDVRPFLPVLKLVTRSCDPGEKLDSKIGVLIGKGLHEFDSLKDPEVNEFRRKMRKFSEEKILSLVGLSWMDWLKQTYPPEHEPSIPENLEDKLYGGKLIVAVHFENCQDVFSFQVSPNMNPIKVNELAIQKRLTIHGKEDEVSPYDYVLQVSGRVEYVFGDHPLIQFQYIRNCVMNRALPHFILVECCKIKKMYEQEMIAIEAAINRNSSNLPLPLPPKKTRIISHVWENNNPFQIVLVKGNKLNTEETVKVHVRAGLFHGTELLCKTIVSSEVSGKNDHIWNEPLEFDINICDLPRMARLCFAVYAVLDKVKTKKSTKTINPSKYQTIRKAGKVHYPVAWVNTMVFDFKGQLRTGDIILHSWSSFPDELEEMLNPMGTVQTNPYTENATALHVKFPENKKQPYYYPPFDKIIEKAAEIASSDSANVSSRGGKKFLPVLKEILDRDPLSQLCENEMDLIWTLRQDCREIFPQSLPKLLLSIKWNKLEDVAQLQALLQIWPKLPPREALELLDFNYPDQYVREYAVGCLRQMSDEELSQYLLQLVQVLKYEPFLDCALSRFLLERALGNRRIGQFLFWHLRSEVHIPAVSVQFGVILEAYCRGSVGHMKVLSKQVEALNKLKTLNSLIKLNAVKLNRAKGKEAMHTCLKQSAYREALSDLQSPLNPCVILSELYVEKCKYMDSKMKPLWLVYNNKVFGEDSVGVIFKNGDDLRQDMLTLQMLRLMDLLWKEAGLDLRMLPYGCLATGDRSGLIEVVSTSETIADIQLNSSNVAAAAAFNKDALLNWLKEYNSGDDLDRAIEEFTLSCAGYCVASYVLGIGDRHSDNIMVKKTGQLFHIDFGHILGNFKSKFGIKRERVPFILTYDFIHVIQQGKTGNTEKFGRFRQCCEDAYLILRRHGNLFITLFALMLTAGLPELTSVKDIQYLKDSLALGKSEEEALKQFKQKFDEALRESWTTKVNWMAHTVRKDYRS
albumin, sequence (P02768 whole entry, the tested form may be a part): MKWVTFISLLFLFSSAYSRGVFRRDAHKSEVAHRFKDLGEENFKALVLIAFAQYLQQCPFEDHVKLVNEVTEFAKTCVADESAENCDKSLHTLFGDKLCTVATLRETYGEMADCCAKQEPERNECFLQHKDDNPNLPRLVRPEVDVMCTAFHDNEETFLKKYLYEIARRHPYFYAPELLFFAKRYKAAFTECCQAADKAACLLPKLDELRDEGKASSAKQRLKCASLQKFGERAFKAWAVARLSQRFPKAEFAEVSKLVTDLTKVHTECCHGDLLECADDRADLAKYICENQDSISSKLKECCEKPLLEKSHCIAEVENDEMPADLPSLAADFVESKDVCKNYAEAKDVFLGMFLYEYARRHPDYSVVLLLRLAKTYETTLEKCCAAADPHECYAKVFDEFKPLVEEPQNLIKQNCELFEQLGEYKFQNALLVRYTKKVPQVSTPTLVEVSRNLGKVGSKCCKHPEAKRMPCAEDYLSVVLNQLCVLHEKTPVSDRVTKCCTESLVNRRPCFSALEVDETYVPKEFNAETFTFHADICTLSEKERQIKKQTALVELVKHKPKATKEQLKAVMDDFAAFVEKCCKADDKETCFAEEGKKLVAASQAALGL

inhibition [1]: Dose-dependent effect | inhibition [4]: Dose-dependent effect | clearance [5]: 39 mL/min/kg | logD [6]: 3.7 | bioavailability [7]: 26% | fraction unbound [8]: 0.03 | solubility kinetic [10]: > 100 µg/mL | microsomal CLint at 1 µM [11]: 22 µL/min/mg | CL [13]: 60% | inhibition [15]: Dose-dependent effect | inhibition [17]: Dose-dependent effect | clearance [18]: 67 mL/min/kg | solubility [20]: Soluble | inhibition [21]: Active | inhibition [23]: 15% | Vd [24]: 8.6 L/kg | logD [25]: 3 | microsomal CLint at 1 µM [26]: 43 µL/min/mg | Stability [27]: Stable | half-life [28]: 168 to 180 min | dose excreted [29]: < 0.1% | solubility kinetic [31]: 6.3 to 12.5 µg/mL (≈ 11.2 to 22.2 µM) | Tmax [32]: 1 to 4 h
SMILES: N[C@@H](Cc1ccccc1)C(=O)N1CCN(c2nc(N3CCOCC3)nc(-n3c(C(F)F)nc4ccccc43)n2)CC1
Activity [2]: Active | Activity [3]: Non-Toxic | inhibition [9]: Dose-dependent effect | inhibition (INH) [12]: <=60% | Activity [14]: Non-Toxic | Activity [16]: Non-Toxic | Activity [19]: Non-Toxic | Activity [22]: Active | Activity [30]: Non-Toxic

From ChEMBL document CHEMBL3865805, “Discovery and antiplatelet activity of a selective PI3Kβ inhibitor (MIPS-9922)” (Eur J Med Chem, 2016)
